# ADAM10 inh = human ADAM10 inhibitors, primary screen, biochemical, QFRET, HTS; Disintegrin and metalloproteinase domain-containing protein 10 (Homo sapiens), O14672; recombinant ADAM10, EDANS/DABCYL FRET peptide cleavage, 3 h; inhibition, % at 7 µM; 370,000 tested, 0.62% active; AID 720582, 2013;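 active means inhibition above a per-campaign cutoff equal to the mean of compounds falling between control-based bounds plus 3 SD, cut at about 20% in these data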
# Target sequence (O14672 214-748 limits assumed): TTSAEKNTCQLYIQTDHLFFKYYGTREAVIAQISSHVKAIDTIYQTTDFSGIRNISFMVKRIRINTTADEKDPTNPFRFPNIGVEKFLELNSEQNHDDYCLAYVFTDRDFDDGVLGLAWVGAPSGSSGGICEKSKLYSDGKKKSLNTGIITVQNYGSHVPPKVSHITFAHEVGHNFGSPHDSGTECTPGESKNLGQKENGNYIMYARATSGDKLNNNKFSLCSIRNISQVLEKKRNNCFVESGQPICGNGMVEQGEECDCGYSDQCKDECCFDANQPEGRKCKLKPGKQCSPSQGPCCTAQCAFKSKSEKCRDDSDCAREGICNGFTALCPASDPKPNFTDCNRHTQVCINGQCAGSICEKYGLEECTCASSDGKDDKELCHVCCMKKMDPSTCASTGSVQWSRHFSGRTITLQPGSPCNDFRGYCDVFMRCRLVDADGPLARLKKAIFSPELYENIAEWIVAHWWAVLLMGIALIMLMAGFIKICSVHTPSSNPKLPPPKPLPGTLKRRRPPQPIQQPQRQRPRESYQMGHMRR
# ADAM17 inh = ADAM17 inhibitors, primary screen, biochemical, QFRET. Disintegrin and metalloproteinase domain-containing protein 17 (Homo sapiens), P78536. recombinant ADAM17, EDANS/DABCYL FRET peptide cleavage. inhibition, % at 6.95 µM. 370,000 tested, 0.83% active. AID 720648, 2013;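 active means inhibition above the mean of compounds lying between control limits plus 3 SD, set per campaign, cut at about 8.5% in these data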
# DDE Tn6 FP inh = inhibitors of Tn6 peptide binding to fibrin DD(E), primary screen, biochemical, fluorescence polarization, human fibrin, Tn6 probe; AID 720509, 2013; 370,000 tested, 0.21% active; inhibition, % at 8.3 µM; Fibrin DD(E) TRITC-Tn6 fluorescence polarization displacement; Fibrinogen beta chain (Homo sapiens), P02675;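 active means inhibition above a per-campaign cutoff: mean of compounds within control limits plus 3 SD, cut at about 15% in these data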
# MT1-MMP act inh = blockers of MT1-MMP proenzyme processing, primary screen, HT1080 RFP-PRO-GFP cells, GFP/RFP fluorescence; Matrix metalloproteinase-14 (Homo sapiens), P50281; GFP/RFP ratio fluorescence, overnight; percent of plate control window, DMSO zero; GFP/RFP ratio change, % at 20 µM; 360,000 tested, 0.061% active;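 active means GFP/RFP ratio change of at least 30% with cell ATP level not reduced by more than half and red fluorescence within 50% of control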
#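 Compound: 20 µM single dose, 1% DMSO / System: HT1080 RFP-PRO-GFP cells / Controls: DMSO and RFP-L50D-GFP cell wells / Read-out basis: GFP/RFP fluorescence ratio / Schedule: overnight compound exposure at 37 °C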
# Tn7 DDE FP = inhibitors of Tn7 peptide binding to fibrin DD(E), primary screen, biochemical, fluorescence polarization, human fibrin, Tn7 probe; FP displacement of FITC-Tn7 peptide from fibrin DD(E); 0% = median of compound wells per plate; inhibition, % at 8.3 µM; 370,000 tested, 0.13% active; AID 720508, 2013;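 active means inhibition above the mean of compounds falling within the control limits plus 3 SD of them, cut at about 14% in these data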
#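 Assay system: Human fibrin DD(E) protein | Medium: Tris buffer with calcium and detergent, pH 7.8 | Reagent: 0.1 µM fluorescent Tn7 | Compound dosing: Single point at 8.3 µM | Times: 10 min preincubation, 3 h with tracer, room temperature | Detection: Fluorescence polarization of the labelled Tn7 tracer | Controls: Aha-Tn7 high control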
# ADAM10 ctr = ADAM10 inhibitors, counter-screen for ADAM17 exosite inhibitor project, biochemical, FRET, human ADAM10; 2,900 tested, 47% active; shares compounds with ADAM17 inh; recombinant ADAM10, EDANS/DABCYL FRET peptide cleavage, 3 h; inhibition, % at 6.95 µM;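 active means mean inhibition over the triplicate runs exceeds the activity threshold set in the earlier primary screen, cut at about 20% in these data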
# ADAM17 confirm = ADAM17 inhibitors, hit retest, confirmation, biochemical, QFRET peptide cleavage; shares compounds with ADAM17 inh; recombinant ADAM17, EDANS/DABCYL QFRET peptide cleavage; inhibition, % at 6.95 µM; 2,900 tested, 65% active;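 active means mean inhibition across replicates above the hit cutoff set in the primary screen, cut at about 8.5% in these data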
# Numbers stand for hits; n = inactive; x = no result shown. The list is not random: actives were taken first. Their share in the collection is about 1.6%.
SMILES,ADAM10 inh,ADAM17 inh,DDE Tn6 FP inh,MT1-MMP act inh,Tn7 DDE FP,ADAM10 ctr,ADAM17 confirm
COCCCNC(=O)CSc1nnc(-c2cccnc2)n1C1CCCCC1,n,n,n,x,n,x,x
COC(=O)[C@H](C(C)C)N(Cc1cn(Cc2ccccc2)nn1)S(=O)(=O)c1ccc(F)cc1Br,n,n,n,x,n,x,x
COC(=O)C1=C(C)N(Cc2ccccc2C(F)(F)F)C(=NCc2ccc(OC)cc2)NC1c1cccc(F)c1 (configuration not stated),n,n,n,x,n,x,x
CCOC(=O)[C@]12CCCCC/C=C\1N(CCc1ccc(Cl)cc1)C(=O)[C@H]2CC(=O)NCc1ccc(C)o1,n,9.4,n,x,n,n,n
O=S1(=O)N[C@@H](Cc2ccccc2)COc2cc(NCCCN3CCOCC3)ccc21,n,n,n,x,n,x,x
C[C@H]1CN([C@@H](C)CO)C(=O)CCCn2nncc2CO[C@@H]1CN(C)S(=O)(=O)c1cccs1,n,n,n,x,n,x,x
CCOC(=O)[C@@]12CCCC3=C1N(CCC3)C(=O)[C@H]2CC(=O)N1CCN(C(=O)C2CC2)CC1,n,n,n,x,n,x,x
COc1ccc(NC(=O)CC2C(=O)N(C)C(=S)N2Cc2ccncc2)cc1 (configuration not stated),n,9.1,n,n,n,n,n
CN(CCCN1CCOCC1)C(=O)c1cc(COc2cccc(C(F)(F)F)c2)on1,n,n,n,n,n,x,x
Cc1cnn(CCC(=O)NNC(=S)Nc2ccccc2)c1,n,12,n,n,n,n,n
O=C(c1ccccc1)N1N=C(c2ccccc2)CC1c1ccccc1O (configuration not stated),n,11,n,n,n,n,10
CCOc1ccc(NC(=O)CN2CCN(CC(=O)Nc3cccc(F)c3)CC2)cc1,n,n,n,n,n,x,x
COc1ccc(CNC(=O)COC(=O)CCCOc2ccc(Cl)cc2Cl)cc1,n,n,n,n,n,x,x
O=C1OC(c2ccccc2)(c2ccccc2)c2ccccc21,n,n,n,n,n,x,x
Cc1ccc(NC2=C/C(=N\S(=O)(=O)c3cccs3)c3ccccc3C2=O)c(C)c1,x,x,x,n,x,x,x
Cc1cccc(NCC(=O)NNC(=S)Nc2ccccc2)c1,n,12,n,n,n,n,n
O=C(Cn1c(=O)sc2ccccc21)Nc1ccc(S(=O)(=O)N2CCCCC2)cc1,n,8.8,n,n,n,30,17
O=C(Nc1ccc(F)cc1)c1ccccc1Oc1ccc(C(F)(F)F)cc1[N+](=O)[O-],n,11,n,n,n,23,12
CC(C)(C)OC(=O)NCc1ccc(NC(=O)c2nc[nH]c2C(=O)N[C@@H](Cc2ccccc2)C(=O)OC(C)(C)C)cc1,n,8.9,n,n,n,46,23
OC1(c2ccccc2)CC(c2ccccc2)c2ccccc2O1 (configuration not stated),n,9.2,n,n,n,30,16
C[C@H](CO)N1C[C@H](C)[C@@H](CN(C)C(=O)Nc2ccc(C(F)(F)F)cc2)OCc2cn(nn2)CCCC1=O,n,n,n,x,n,x,x
CCOc1ccccc1NC(=O)C(OC(=O)c1ccccc1NS(=O)(=O)c1cccs1)c1ccccc1 (configuration not stated),n,n,n,n,n,x,x
O=C(Nc1cccc([N+](=O)[O-])c1)Nc1ccc2c(c1)OCCO2,n,8.9,n,n,n,n,n
O=C(/C=C/c1ccc2c(c1)OCO2)c1ccc(O)cc1O,n,9.3,n,n,n,n,n
COc1ccc(CCC(=O)NNC(=O)c2cc(Cl)ccc2OC)cc1,n,8.8,n,n,n,n,n
SMILES,ADAM10 inh,ADAM17 inh,DDE Tn6 FP inh,MT1-MMP act inh,Tn7 DDE FP,ADAM10 ctr,ADAM17 confirm
COc1ccc(CNS(=O)(=O)c2cc(Br)ccc2Br)c(OC)c1,n,n,n,x,n,x,x
COC(=O)c1c(-c2cccc3ccccc23)csc1NC(=O)Cc1ccc(OC)c(OC)c1,n,10,n,n,n,n,10
COc1cccc(-c2noc(C(C)n3nc(C)c([N+](=O)[O-])c3C)n2)c1 (configuration not stated),n,13,n,n,n,n,n
COC(=O)[C@]12C[C@H](CC(=O)NCCc3ccccc3OC)C(=O)N(CCc3ccc(OC)c(OC)c3)C1=C[C@H](C(C)C)O[C@@H]2C1CC1,n,n,n,x,n,x,x
C/C(=C/c1[nH]c(N)[n+](CC2CC2)c1Cc1ccccc1)Cn1[nH]c(=O)n(-c2ccccc2)c1=O,n,n,n,x,n,x,x
COc1cc(C(=O)Nc2cccc3cccnc23)cc(OC)c1OC,n,n,n,n,n,x,x
CC1(C)CC(=O)C(C=Nc2ccc(O)c(N=CC3=C(O)CC(C)(C)CC3=O)c2)=C(O)C1,n,n,n,n,n,x,x
O=C(CN1C(=O)NC2(CCCCCC2)C1=O)Nc1cccc(F)c1,n,n,n,n,n,x,x
CC(C)(C)OC(=O)CNC(=O)c1nc[nH]c1C(=O)NCc1ccccc1,n,n,n,n,n,x,x
Nc1ncc2c(n1)-c1cc(Cl)ccc1SC2,n,10,n,n,n,n,n
COc1ccc(Cc2c(C3CCCCC3)nc3ccc(C)cn23)c(C)c1,n,n,n,x,n,x,x
C[C@H]1COc2cc(Br)ccc2S(=O)(=O)N1Cc1cn(CCC2OCCO2)nn1,n,n,n,x,n,x,x
CCCC[C@@H]1CNC(=S)N1CCc1cccc(F)c1,n,n,n,n,n,x,x

# Source: PubChem BioAssay (several laboratories)
